What was measured:
Liver = assay: Unbound intrinsic clearance in mouse liver microsomes; format: ADME, microsome
[1] = biological target: T1, Bromodomain-containing protein 4 (Homo sapiens, UniProt O60885); assay: Binding affinity to His-tagged BRD4 BD1-BD2 (K57 to K550 residues) (unknown origin) after 1 hr by Alexa-647-conjugated probe based TR-FRET assay
[2] = biological target: Bromodomain-containing protein 2 (Homo sapiens, UniProt P25440); assay: Binding affinity to BRD2 BD1-BD2 (G73 to A560 residues) (unknown origin) after 1 hr by Alexa-647-conjugated probe based TR-FRET assay
[3] = biological target: Bromodomain and WD repeat-containing protein 1 (Homo sapiens, UniProt Q9NSI6); assay: Inhibition of human WDR9 bromodomain 2 (A1310 to E1430 residues) expressed in bacterial expression system by BROMOscan assay
Plasma = assay: Unbound clearance in mouse plasma at 3 mg/kg, iv; format: ADME, organism-based; conditions: in vivo
[4] = biological target: T2, Bromodomain and PHD finger-containing protein 3 (Homo sapiens, UniProt Q9ULD4); assay: Inhibition of human BRPF3 (E588 to G701 residues) expressed in bacterial expression system by BROMOscan assay
T2 sequence (Q9ULD4 whole entry): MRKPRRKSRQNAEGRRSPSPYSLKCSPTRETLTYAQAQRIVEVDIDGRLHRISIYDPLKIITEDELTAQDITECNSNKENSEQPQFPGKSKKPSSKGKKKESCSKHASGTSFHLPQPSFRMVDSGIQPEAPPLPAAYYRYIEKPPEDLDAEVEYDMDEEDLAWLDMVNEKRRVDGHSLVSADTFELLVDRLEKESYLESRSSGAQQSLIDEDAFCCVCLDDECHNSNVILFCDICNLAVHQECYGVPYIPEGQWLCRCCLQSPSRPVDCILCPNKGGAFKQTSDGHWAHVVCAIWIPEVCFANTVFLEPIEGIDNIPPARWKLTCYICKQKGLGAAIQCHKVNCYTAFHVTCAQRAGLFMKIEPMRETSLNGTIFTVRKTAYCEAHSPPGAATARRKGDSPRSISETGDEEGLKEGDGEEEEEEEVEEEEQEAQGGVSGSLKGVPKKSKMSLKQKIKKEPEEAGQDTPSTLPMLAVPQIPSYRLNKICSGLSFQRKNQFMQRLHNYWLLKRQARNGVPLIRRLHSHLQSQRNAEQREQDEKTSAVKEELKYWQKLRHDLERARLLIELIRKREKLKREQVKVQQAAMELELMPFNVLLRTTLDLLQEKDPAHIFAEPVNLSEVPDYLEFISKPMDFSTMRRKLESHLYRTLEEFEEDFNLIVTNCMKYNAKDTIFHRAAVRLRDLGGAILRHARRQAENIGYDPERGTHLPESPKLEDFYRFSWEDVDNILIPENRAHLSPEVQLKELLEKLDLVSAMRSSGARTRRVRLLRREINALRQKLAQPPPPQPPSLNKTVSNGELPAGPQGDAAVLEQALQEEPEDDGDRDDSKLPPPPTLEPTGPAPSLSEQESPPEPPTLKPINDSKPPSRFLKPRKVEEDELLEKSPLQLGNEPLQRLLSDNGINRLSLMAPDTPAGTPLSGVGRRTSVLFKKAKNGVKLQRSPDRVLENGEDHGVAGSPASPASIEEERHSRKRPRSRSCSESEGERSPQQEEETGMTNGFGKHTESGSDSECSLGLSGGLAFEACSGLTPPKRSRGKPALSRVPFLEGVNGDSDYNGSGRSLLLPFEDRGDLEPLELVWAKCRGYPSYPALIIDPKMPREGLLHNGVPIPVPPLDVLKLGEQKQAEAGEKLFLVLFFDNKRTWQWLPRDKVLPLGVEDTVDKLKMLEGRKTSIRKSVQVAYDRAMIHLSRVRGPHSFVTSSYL

[5] = Permeability of the compound; format: physicochemical; conditions: not told; read-out: permeability
[6] = biological target: T3, E3 ubiquitin-protein ligase TRIM33 (Homo sapiens, UniProt Q9UPN9); assay: Inhibition of human TRIM33-phd-bromo (D882 to A1087 residues) expressed in bacterial expression system by BROMOscan assay
T3 sequence (Q9UPN9 whole entry): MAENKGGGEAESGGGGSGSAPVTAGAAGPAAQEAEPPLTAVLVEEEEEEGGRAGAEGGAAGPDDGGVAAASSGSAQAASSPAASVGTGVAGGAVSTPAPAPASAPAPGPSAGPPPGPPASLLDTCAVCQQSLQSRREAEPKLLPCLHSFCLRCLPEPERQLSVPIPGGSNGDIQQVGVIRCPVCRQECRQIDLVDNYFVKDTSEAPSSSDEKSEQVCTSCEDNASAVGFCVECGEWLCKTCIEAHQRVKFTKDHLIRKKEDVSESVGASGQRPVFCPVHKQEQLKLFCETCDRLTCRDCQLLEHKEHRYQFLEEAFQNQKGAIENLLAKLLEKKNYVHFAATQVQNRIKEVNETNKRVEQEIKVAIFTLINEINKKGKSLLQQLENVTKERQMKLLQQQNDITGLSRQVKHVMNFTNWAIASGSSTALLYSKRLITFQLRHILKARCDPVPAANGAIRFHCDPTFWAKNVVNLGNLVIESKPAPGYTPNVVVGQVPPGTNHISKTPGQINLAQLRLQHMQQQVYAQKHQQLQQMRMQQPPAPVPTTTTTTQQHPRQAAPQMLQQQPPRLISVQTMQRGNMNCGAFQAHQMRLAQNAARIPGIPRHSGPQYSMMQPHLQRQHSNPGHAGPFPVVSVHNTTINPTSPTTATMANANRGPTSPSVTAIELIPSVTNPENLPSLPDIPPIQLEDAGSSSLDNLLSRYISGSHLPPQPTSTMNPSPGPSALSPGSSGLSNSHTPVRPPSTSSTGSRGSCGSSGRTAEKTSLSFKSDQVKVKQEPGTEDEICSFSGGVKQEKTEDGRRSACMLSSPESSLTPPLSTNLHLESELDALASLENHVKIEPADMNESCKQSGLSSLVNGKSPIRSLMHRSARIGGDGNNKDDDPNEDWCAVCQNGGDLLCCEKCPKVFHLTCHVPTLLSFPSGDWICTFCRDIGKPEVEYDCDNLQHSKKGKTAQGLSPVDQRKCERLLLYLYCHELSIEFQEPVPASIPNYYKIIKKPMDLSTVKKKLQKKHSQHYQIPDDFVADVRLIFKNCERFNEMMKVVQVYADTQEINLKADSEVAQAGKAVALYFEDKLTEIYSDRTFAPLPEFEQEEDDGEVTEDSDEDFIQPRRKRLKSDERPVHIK

[7] = biological target: T1, Bromodomain-containing protein 4; assay: Inhibition of BRD4 (unknown origin) expressed in human H1299 cells co-expressing HPV16-LCR/E2 after 24 hrs by Bright Glo-luciferase reporter gene assay; format: cell-based
Outline: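 Target-engagement reporter in an H1299-derived line carrying a stably integrated E2 expression cassette and an HPV-LCR-driven luciferase reporter. The read-out is BRD4-dependent E2-mediated transcriptional repression. EC50 is the mean of two measurements.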

[8] = biological target: Bromodomain adjacent to zinc finger domain protein 2A (Homo sapiens, UniProt Q9UIF9); assay: Inhibition of human BAZ2A (M1792 to L1905 residues) expressed in bacterial expression system by BROMOscan assay
Sequence of Bromodomain adjacent to zinc finger domain protein 2A (Q9UIF9 whole entry, the tested form may be a part): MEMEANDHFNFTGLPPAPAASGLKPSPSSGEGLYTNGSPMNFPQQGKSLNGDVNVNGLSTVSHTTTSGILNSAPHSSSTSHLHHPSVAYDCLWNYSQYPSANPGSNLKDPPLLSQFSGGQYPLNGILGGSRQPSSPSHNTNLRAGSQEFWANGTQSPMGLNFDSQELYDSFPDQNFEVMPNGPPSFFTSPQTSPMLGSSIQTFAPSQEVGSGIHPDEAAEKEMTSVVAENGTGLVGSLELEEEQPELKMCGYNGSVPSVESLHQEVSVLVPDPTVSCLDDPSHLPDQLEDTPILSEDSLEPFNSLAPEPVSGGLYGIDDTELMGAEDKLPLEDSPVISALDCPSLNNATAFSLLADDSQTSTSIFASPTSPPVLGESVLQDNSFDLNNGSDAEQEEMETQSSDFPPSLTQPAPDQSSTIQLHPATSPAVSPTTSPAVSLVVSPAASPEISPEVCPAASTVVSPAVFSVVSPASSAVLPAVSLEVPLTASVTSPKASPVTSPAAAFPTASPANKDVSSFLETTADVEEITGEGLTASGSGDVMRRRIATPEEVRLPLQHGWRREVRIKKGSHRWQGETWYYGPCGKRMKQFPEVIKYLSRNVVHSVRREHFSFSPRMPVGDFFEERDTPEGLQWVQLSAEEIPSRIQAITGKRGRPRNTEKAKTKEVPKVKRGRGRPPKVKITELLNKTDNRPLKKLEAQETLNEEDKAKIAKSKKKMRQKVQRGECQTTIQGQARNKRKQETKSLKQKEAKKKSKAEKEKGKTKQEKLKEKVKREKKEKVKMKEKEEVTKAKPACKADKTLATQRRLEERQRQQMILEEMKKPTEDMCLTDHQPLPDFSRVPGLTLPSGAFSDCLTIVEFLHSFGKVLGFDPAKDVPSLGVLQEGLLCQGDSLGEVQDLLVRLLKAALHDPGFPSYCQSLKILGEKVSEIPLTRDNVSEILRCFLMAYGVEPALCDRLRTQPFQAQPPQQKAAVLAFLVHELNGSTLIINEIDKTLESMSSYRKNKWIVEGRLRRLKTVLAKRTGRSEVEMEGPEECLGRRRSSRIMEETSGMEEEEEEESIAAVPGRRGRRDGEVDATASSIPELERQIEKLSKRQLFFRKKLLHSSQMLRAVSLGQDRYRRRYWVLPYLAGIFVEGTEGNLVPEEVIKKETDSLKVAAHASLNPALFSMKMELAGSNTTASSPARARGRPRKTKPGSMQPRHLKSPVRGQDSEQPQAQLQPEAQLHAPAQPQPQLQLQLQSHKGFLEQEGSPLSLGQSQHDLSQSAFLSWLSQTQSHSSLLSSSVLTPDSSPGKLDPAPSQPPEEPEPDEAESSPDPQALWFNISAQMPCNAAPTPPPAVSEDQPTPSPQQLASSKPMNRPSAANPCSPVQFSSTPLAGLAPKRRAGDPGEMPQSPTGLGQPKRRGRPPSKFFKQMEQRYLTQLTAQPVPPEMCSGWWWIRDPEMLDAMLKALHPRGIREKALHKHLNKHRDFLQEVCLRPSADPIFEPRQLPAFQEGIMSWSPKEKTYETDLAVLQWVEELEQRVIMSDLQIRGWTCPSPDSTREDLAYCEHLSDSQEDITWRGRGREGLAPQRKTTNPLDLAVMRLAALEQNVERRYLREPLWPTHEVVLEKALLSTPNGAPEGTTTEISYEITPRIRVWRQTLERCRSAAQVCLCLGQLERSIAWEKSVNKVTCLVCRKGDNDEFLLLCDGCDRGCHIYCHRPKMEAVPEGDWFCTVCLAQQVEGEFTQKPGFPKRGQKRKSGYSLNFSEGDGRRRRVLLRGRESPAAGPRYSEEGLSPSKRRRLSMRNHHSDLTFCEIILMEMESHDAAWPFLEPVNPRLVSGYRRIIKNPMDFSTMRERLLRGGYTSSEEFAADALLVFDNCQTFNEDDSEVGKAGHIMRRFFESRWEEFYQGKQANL

Sequence of Bromodomain-containing protein 2 (P25440 whole entry, the tested form may be a part): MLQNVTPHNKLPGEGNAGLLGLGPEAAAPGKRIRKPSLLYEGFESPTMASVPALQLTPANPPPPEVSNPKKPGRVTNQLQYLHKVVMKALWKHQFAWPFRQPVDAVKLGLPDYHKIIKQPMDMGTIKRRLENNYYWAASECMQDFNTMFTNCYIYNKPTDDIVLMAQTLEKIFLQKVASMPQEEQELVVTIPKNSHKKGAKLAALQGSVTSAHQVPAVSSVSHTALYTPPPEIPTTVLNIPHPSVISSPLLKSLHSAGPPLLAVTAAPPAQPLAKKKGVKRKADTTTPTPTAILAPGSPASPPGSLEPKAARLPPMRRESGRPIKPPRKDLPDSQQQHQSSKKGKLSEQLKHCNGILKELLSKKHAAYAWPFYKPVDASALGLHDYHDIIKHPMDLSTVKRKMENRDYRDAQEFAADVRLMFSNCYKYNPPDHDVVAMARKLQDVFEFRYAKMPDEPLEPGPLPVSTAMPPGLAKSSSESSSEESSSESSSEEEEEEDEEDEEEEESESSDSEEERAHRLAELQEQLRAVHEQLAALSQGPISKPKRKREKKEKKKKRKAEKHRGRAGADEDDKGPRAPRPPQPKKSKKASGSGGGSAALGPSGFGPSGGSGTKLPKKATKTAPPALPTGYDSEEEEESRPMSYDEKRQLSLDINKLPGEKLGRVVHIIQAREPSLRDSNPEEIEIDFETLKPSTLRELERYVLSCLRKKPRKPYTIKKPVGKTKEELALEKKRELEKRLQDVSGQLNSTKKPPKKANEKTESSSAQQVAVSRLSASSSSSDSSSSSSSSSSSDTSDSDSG
Sequence of Bromodomain and WD repeat-containing protein 1 (Q9NSI6 whole entry, the tested form may be a part): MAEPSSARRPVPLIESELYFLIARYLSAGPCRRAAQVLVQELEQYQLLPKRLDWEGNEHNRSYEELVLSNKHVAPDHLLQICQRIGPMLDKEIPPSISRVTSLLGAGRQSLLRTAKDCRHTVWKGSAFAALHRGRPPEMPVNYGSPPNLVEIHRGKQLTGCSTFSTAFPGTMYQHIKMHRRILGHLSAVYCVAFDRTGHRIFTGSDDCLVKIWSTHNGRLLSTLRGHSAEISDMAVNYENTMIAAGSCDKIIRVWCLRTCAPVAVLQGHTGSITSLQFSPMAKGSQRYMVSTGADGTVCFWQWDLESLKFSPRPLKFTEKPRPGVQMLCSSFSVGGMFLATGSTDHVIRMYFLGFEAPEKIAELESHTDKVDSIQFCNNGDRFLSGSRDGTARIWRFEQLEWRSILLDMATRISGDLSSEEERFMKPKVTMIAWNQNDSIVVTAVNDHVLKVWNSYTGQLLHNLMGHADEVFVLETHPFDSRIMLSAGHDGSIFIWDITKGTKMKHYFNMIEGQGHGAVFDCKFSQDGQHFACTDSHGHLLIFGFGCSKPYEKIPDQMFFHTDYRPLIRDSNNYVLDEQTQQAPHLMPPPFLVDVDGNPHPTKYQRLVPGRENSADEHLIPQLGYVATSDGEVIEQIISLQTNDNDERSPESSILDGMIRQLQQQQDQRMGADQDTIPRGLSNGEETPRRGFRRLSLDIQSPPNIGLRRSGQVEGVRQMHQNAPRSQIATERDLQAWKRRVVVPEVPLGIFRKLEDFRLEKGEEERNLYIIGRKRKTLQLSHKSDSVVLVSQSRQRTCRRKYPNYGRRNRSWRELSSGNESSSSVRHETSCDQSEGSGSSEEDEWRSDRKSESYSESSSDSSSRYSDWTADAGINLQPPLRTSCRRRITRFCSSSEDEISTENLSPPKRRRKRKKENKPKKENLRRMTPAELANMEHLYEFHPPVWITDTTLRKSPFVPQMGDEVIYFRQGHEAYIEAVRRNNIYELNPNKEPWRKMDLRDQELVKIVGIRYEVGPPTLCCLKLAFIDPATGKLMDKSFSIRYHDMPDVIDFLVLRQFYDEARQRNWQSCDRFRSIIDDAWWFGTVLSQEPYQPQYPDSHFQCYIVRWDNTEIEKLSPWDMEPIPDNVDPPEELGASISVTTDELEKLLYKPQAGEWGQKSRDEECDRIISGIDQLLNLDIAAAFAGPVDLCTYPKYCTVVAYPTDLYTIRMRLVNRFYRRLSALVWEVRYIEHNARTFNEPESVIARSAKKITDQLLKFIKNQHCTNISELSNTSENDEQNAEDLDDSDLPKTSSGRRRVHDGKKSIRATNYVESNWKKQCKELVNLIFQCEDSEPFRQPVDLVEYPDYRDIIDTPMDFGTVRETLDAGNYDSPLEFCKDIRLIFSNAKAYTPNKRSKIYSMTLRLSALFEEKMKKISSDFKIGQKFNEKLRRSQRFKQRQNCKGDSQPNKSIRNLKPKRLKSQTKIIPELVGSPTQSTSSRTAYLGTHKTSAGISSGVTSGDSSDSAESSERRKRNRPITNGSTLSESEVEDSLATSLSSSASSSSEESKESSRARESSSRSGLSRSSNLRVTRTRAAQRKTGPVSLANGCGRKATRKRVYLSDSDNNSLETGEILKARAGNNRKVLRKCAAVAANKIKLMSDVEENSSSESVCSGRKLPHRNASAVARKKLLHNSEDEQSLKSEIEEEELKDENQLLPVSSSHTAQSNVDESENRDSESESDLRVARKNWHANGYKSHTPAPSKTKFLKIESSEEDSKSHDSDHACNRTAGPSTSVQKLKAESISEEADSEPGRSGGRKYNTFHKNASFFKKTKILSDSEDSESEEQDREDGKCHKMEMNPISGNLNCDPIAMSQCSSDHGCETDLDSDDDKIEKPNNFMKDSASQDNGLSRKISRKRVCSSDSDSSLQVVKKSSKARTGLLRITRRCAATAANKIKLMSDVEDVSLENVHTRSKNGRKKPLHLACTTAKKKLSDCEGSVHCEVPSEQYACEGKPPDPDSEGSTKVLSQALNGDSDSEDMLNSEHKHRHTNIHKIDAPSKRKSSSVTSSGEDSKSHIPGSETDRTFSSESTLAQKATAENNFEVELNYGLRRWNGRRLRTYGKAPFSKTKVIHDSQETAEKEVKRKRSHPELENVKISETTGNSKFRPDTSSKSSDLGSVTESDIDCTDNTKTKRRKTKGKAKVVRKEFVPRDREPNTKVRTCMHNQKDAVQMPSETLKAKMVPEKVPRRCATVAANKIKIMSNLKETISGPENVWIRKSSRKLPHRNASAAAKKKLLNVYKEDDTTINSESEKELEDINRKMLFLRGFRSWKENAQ

| Structure (SMILES) | CL free (Liver) [mL/min/kg] | Ki [1] [nM] | Ki [2] [nM] | IC50 [3] [nM] | CL free (Plasma) [mL/min/kg] | IC50 [4] [nM] | Papp [5] [×10⁻⁶ cm/s] | IC50 [6] [nM] | EC50 [7] [nM] | IC50 [8] [nM] |
| --- | --- | --- | --- | --- | --- | --- | --- | --- | --- | --- |
| Cn1cc(-c2cc(S(C)(=O)=O)ccc2Oc2ccc(F)cc2F)c2cc[nH]c(=O)c21 | 200 | 98 | 160 | > 10000 | 267 | > 10000 | 35 | > 10000 | 150 | 10000 |
| Cc1[nH]c(-c2cc(NS(C)(=O)=O)ccc2Oc2ccccc2)c2c1C(=O)CCC2 | 917 | 33 | 14 | 10000 | 1400 | > 10000 | 27 | > 10000 | 51 | 10000 |
| Cc1[nH]c(-c2cc(S(C)(=O)=O)ccc2Oc2ccc(F)cc2F)c2c1C(=O)NCC2 | < 115 | 300 | 27 | > 10000 | 233 | > 10000 | 22 | > 10000 | 290 | > 10000 |
